Source: ChEMBL document CHEMBL2021835 (J Med Chem, 2012)
Calls of active or inactive are those of the source. No cut-off for these calls is given here.

Assays:
[1] = biological target: T1, Signal transducer and activator of transcription 1-alpha/beta (Homo sapiens, UniProt P42224); assay: Displacement of fluorescent probe from the STAT1 after 15 mins by fluorescent polarization assay
T1 sequence (P42224 whole entry): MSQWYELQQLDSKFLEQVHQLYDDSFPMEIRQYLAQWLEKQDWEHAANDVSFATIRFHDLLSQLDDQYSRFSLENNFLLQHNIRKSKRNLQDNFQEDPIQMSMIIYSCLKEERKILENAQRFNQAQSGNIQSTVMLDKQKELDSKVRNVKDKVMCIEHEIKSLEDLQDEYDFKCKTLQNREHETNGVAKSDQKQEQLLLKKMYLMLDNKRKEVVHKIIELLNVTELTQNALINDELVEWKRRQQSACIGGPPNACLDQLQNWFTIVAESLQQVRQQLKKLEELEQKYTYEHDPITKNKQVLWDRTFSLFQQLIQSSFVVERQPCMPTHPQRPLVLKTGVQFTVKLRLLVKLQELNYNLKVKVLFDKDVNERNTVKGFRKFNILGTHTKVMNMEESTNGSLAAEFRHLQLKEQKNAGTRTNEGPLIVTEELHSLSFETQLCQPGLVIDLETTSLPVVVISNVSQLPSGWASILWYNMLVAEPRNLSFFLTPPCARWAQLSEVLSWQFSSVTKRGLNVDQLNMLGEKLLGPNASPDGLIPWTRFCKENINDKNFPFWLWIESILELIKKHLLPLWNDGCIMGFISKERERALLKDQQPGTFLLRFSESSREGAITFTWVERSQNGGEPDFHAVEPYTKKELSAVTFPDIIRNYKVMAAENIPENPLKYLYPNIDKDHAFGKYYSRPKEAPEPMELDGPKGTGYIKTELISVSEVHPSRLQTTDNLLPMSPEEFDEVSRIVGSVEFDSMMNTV

[2] = biological target: T2, Signal transducer and activator of transcription 5B (Homo sapiens, UniProt P51692); assay: Displacement of 5-carboxyfluorescein-labeled GpYLVLDKW from the STAT5b-SH2 domain after 15 mins by fluorescent polarization assay
T2 sequence (P51692 whole entry): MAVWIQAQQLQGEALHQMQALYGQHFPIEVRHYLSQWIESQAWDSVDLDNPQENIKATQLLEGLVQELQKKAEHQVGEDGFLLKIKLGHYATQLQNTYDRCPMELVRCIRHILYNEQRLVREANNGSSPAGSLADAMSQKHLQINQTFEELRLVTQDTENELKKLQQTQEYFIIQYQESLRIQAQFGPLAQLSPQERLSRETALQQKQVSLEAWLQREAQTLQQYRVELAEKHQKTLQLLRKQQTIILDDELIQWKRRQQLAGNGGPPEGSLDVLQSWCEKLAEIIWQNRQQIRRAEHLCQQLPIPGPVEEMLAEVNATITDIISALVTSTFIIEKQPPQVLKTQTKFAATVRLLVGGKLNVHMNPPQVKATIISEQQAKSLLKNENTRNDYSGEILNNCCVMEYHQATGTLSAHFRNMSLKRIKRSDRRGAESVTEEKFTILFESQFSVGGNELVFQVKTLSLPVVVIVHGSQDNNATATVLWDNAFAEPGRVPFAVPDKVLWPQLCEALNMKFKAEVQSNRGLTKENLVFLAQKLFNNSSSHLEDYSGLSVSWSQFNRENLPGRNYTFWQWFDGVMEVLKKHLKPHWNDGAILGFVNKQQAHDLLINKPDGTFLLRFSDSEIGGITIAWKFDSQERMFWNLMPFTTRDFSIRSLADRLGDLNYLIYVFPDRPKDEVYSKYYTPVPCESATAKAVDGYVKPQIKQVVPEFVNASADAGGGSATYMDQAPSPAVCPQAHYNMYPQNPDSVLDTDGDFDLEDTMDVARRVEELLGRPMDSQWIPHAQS
Method in brief: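 Competitive FP binding assay in 50 mM NaCl, 10 mM Hepes pH 7.5, 1 mM EDTA, 2 mM DTT with 5% DMSO final. Protein final concentrations were STAT1 120 nM, STAT3 150 nM and STAT5 105 nM. Inhibitor was tested at 200 to 0.2 μM final against 10 nM fluorescent probe, incubated 15 min. Polarization vs concentration was fitted to a standard dose-response curve.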

[3] = Selectivity ratio of Ki for STAT1 to Ki for STAT5b-SH2 domain
[4] = biological target: Signal transducer and activator of transcription 3 (Homo sapiens, UniProt P40763); assay: Displacement of fluorescein-labeled phosphotyrosine-peptide derived from the interleukin-6 receptor subunit gp130 from the STAT3 after 15 mins by fluorescent polarization assay
Sequence of Signal transducer and activator of transcription 3 (P40763 whole entry): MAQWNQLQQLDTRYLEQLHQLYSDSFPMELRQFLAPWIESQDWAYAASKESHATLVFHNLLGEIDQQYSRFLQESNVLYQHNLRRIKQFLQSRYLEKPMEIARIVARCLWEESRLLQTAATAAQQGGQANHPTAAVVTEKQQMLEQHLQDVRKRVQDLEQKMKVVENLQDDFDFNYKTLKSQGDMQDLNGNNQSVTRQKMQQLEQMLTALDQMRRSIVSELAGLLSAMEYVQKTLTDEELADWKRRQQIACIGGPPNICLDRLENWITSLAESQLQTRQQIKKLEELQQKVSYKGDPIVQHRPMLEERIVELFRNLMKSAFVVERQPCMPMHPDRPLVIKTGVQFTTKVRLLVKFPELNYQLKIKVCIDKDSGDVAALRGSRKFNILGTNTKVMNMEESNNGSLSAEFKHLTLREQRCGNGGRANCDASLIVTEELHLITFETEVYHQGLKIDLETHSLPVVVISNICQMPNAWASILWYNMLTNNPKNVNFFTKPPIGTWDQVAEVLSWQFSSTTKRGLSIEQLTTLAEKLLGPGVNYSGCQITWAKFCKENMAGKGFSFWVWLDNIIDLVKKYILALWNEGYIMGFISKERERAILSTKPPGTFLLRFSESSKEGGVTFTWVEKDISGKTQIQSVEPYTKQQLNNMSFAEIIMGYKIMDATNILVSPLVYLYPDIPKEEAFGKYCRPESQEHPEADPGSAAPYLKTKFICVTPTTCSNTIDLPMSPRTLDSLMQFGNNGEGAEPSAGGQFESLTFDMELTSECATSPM
Method in brief: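 Competitive FP binding assay in 50 mM NaCl, 10 mM Hepes pH 7.5, 1 mM EDTA, 2 mM DTT with 5% DMSO final. Inhibitor was tested at 200 to 0.2 μM final against 10 nM fluorescent probe, incubated 15 min. Polarization vs concentration was fitted to a standard dose-response curve.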

[5] = Selectivity ratio of Ki for STAT3 to Ki for STAT5b-SH2 domain
[6] = biological target: T3, Signal transducer and activator of transcription 5A (Homo sapiens) (UniProt P42229); assay: Inhibition of STAT5-mediated C-MYC expression in human K562 cells at 40 uM after 6 hrs by RT-PCR analysis; format: cell-based
T3 sequence (whole entry): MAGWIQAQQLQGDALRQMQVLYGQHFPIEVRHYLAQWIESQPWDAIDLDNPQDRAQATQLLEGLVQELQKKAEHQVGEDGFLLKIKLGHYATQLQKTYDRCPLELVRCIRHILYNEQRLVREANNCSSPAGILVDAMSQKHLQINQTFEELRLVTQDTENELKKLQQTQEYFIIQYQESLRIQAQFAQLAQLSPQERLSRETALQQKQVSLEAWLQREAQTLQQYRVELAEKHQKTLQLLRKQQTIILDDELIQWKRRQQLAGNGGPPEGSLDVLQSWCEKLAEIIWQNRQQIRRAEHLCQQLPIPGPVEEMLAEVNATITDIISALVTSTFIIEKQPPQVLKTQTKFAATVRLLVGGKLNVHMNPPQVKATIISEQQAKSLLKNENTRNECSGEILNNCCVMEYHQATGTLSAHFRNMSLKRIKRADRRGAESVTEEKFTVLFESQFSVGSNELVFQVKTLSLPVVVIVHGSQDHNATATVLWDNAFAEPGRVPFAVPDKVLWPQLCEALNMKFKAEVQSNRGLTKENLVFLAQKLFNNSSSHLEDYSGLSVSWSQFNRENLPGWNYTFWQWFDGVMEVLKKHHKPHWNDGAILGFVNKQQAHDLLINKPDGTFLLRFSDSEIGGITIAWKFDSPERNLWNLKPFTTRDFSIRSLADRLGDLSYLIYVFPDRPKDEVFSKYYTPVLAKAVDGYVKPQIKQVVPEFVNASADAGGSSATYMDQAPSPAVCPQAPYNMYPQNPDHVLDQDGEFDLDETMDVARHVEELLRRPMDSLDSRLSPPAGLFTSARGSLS
Method in brief: (§1)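 K562 cells were treated at 40 μM for 6 h. Transcript levels of the STAT5 target genes were measured by RT-PCR.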

[7] = biological target: T3, Signal transducer and activator of transcription 5A (Homo sapiens); assay: Inhibition of STAT5-mediated MCL-1 expression in human K562 cells at 40 uM after 6 hrs by RT-PCR analysis; format: cell-based; method in brief: as §1
[8] = biological target: T3, Signal transducer and activator of transcription 5A (Homo sapiens); assay: Inhibition of STAT5-mediated cyclin D2 expression in human K562 cells at 40 uM after 6 hrs by RT-PCR analysis; format: cell-based; method in brief: as §1
K562 [9] = assay: Cytotoxicity against human K562 cells expressing STAT5 after 48 hrs by alamar blue fluorescent staining; format: functional, cell-based; settings: K562, 48 h
Method in brief: (§2)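 Cells seeded at 1 × 10^5 in exponential growth and treated at 10, 20 and 40 μM. Viability was read by Alamar Blue fluorescence daily over 3 consecutive days.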

MV4-11 = assay: Cytotoxicity against human MV4-11 cells expressing STAT5 after 48 hrs by alamar blue fluorescent staining; format: functional, cell-based; settings: MV4-11, 48 h; method in brief: as §2
[10] = biological target: T3, Signal transducer and activator of transcription 5A (Homo sapiens); assay: Inhibition of STAT5-mediated cyclin D1 expression in human K562 cells at 40 uM after 6 hrs by RT-PCR analysis; format: cell-based; method in brief: as §1
[11] = Disruption of preformed STAT5 homodimer in NIH3T3 cells co-expressing human EGFR nuclear extracts by electrophoretic mobility shift assay; format: cell-based
[12] = biological target: T4, Bcr/Abl fusion protein (Homo sapiens) (UniProt P00519+P11274); assay: Inhibition of BCR-ABL-mediated AKT phosphorylation in human K562 cells at 40 uM after 6 hrs by phospho-flow cytometry; format: cell-based
T4 sequence (P00519 whole entry, looked up, the tested form may be a part): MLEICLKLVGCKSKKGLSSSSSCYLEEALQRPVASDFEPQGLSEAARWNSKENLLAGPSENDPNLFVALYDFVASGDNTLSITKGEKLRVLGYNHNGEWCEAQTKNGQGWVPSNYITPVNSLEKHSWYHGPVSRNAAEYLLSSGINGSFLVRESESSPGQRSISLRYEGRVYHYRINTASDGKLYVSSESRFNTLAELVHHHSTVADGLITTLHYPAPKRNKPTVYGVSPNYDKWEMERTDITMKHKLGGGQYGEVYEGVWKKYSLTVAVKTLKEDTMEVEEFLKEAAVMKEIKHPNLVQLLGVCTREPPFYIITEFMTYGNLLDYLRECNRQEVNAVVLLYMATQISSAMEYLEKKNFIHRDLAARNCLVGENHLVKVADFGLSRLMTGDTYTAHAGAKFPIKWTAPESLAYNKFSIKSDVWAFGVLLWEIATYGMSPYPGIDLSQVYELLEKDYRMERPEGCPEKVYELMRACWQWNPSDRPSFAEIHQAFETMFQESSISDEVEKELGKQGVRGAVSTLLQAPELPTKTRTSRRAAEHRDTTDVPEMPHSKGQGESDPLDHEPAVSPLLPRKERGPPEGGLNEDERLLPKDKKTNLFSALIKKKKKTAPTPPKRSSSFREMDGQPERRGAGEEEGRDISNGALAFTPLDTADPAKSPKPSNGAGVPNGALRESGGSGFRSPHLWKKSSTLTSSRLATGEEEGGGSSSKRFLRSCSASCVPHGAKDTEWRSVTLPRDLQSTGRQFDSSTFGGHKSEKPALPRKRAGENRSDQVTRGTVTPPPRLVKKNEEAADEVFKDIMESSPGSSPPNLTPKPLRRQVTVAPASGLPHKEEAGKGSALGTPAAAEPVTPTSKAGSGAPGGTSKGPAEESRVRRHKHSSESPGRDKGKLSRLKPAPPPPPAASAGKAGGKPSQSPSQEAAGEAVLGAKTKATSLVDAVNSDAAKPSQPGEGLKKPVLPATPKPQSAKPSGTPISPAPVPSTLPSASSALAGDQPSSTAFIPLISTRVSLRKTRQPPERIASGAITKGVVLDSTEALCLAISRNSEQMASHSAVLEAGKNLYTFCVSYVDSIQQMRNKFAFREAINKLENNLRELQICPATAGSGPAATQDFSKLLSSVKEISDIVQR
T4 sequence (P11274 whole entry, looked up, the tested form may be a part): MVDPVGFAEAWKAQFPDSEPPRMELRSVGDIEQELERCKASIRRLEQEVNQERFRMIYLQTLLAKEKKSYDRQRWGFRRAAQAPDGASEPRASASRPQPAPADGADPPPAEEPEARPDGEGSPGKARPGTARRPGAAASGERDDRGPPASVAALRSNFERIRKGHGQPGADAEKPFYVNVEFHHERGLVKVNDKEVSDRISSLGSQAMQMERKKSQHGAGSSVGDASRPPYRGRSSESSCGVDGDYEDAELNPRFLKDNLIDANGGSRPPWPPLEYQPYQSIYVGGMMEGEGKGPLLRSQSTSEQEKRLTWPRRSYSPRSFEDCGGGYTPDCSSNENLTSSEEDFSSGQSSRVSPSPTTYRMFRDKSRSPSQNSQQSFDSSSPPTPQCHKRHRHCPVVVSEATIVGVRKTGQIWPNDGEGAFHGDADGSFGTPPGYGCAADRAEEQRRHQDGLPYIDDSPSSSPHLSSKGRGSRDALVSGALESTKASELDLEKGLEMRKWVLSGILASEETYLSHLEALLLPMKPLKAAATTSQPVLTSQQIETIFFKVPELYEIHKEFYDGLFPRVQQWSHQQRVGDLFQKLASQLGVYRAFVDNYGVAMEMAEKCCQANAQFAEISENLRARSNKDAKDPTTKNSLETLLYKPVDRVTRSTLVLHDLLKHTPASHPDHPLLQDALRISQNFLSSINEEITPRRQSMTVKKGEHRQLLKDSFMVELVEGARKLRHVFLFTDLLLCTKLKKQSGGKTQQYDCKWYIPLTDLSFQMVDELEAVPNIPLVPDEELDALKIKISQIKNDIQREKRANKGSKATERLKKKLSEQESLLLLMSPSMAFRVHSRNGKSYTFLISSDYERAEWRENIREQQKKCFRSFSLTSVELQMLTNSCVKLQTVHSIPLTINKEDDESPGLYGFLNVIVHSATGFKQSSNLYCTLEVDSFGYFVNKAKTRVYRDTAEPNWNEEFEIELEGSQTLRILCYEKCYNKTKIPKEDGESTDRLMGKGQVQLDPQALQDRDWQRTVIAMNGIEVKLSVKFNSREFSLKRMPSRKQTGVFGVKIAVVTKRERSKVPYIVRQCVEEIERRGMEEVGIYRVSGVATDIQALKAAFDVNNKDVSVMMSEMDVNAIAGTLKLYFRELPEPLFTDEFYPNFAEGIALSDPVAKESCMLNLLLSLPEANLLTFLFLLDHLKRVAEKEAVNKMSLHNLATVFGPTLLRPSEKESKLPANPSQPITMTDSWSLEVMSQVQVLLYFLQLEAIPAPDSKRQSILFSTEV
Method in brief: (§3)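 K562 cells were treated at 40 μM for 6 h, or left untreated, then fixed. Cells were stained with unlabeled rabbit monoclonal antibodies to pSTAT3, pSTAT5 or pAKT1, detected with Cy5-anti-rabbit IgG, and read by flow cytometry.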

K562 [13] = assay: Induction of apoptosis in human K562 cells assessed as late apoptotic cells at 40 uM after 24 hrs using annexin-V FITC/PI double staining by flow cytometry (reference value: 5.6%); format: functional
[14] = biological target: T3, Signal transducer and activator of transcription 5A (Homo sapiens); assay: Inhibition of STAT5 binding to C-MYC promoter region human K562 cells at 40 uM after 6 hrs by chromatin immunoprecipitation assay; format: cell-based
Method in brief: (§4)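 K562 cells were treated at 40 μM for 6 h, cross-linked with 1% formaldehyde and lysed. Chromatin was sonicated to 300–500 bp, keeping 1/20 as input. It was immunoprecipitated overnight at 4 °C with anti-phospho-STAT5 (Tyr694) at 1:50 or control rabbit IgG, pulled down on Protein G agarose, and promoter regions were detected by PCR.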

[15] = biological target: T3, Signal transducer and activator of transcription 5A (Homo sapiens); assay: Inhibition of STAT5 binding to cyclin D1 promoter region human K562 cells at 40 uM after 6 hrs by chromatin immunoprecipitation assay; format: cell-based; method in brief: as §4
K562 [16] = assay: Induction of apoptosis in human K562 cells assessed as pre-necrotic cells at 40 uM after 24 hrs using annexin-V FITC/PI double staining by flow cytometry (reference value: 0.36%); format: functional
[17] = biological target: T4, Bcr/Abl fusion protein (Homo sapiens); assay: Inhibition of BCR-ABL-mediated STAT3 phosphorylation in human K562 cells at 40 uM after 6 hrs by phospho-flow cytometry; format: cell-based; method in brief: as §3
K562 [18] = assay: Induction of apoptosis in human K562 cells assessed as early apoptotic cells at 40 uM after 24 hrs using annexin-V FITC/PI double staining by flow cytometry (reference value: 1.26%); format: functional
[19] = biological target: T4, Bcr/Abl fusion protein (Homo sapiens); assay: Inhibition of BCR-ABL-mediated STAT5 phosphorylation in human K562 cells after 6 hrs by Western blotting analysis; format: cell-based
Method in brief: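 K562 cells were treated for 6 h and 1 × 10^7 cells were lysed in RIPA buffer. Lysates were run on SDS-PAGE and blotted to PVDF, blocked in 5% BSA/PBS-0.1% Tween 20, and probed for pSTAT5, STAT5, pSTAT3, STAT3 and GAPDH. Detection used HRP anti-rabbit with ECL, and bands were quantified by imaging.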

[20] = Cytotoxicity against human Bone marrow cells up to 160 uM after 72 hrs by alamar blue fluorescent staining; format: cell-based; settings: bone marrow cell
[21] = biological target: T4, Bcr/Abl fusion protein (Homo sapiens); assay: Inhibition of BCR-ABL-mediated STAT5 phosphorylation in human K562 cells at 40 uM after 6 hrs by phospho-flow cytometry; format: cell-based; method in brief: as §3
K562 [22] = assay: Induction of apoptosis in human K562 cells assessed as viable cells at 40 uM after 24 hrs using annexin-V FITC/PI double staining by flow cytometry (reference value: 92.8%); format: functional; settings: K562, 24 h, read-out: Activity

SMILES	Ki [1] [µM]	Ki [4] [µM]	Ki [2] [µM]	inhibition [6]	inhibition [7]	inhibition [8]	IC50 (K562 [9]) [µM]	IC50 (MV4-11) [µM]	inhibition [10]	other results
Cc1ccc(S(=O)(=O)N(C)CC(=O)N(Cc2ccc(-c3ccc(-c4ccc(C(N)=O)cc4)cc3)cc2)c2ccc(C(=O)O)c(O)c2)cc1	9.5	8.4	4.8							Ratio Ki [3]: < 2; Ratio Ki [5]: < 2
Cc1ccc(S(=O)(=O)N(C)CC(=O)N(Cc2ccc(C3CCN(c4ccc(C#N)cc4)CC3)cc2)c2ccc(C(=O)O)c(O)c2)cc1	> 25	8.4								
Cc1cc(C)c(S(=O)(=O)N(C)CC(=O)N(Cc2ccc(C3CCCCC3)cc2)c2ccc(C(=O)O)c(O)c2)c(C)c1	9.7		2.8	Active	Active	Active	42	17	Active	IC50 [11]: 100 µM; inhibition [12]: inactive; Activity (K562 [13]): 81.5%; inhibition [14]: Active; inhibition [15]: Active; Activity (K562 [16]): 0.41%; inhibition [17]: inactive; Activity (K562 [18]): 5.57%; inhibition [19]: Dose-dependent effect; Activity [20]: Non-toxic; inhibition [21]: Active; viability at 40 µM (K562 [22]): 12.5%

Second part, led by results:

Ki [1] [µM]	Ki [4] [µM]	SMILES	Ki [2] [µM]	inhibition [6]	inhibition [7]	inhibition [8]	IC50 (K562 [9]) [µM]	IC50 (MV4-11) [µM]	inhibition [10]	other results
> 25		Cc1ccc(S(=O)(=O)N(C)CC(=O)N(Cc2ccc(C3CCCCC3)cc2)c2ccc(C(=O)O)c(O)c2)cc1	> 25							
3.2	2.8	COC(=O)c1cccc(-c2ccc(-c3ccc(CN(C(=O)CN(C)S(=O)(=O)c4ccc(C)cc4)c4ccc(C(=O)O)c(O)c4)cc3)cc2)c1	3.8	Active	Active	Active	24	24	Active	
